The values below come from ChEMBL document CHEMBL3785060, “Nitric Oxide Inhibitory Activity and Absolute Configurations of Arylalkenyl α,β-Unsaturated δ/γ-Lactones from Cryptocarya concinna” (J Nat Prod, 2016).

One data set concerns RAW264.7. As to the kind of experiment: Antiinflammatory activity in mouse RAW264.7 cells assessed as inhibition of LPS-induced nitric oxide production after 18 hrs by Griess assay. Format: functional, cell-based. Conditions: RAW264.7, 18 h. In a few lines:
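LPS-stimulated RAW 264.7 macrophages. Cell viability was first checked by MTT at concentrations up to 100 μM, so that NO inhibition could be separated from cytotoxicity. N-monomethyl-L-arginine served as positive control. Each experiment was run in triplicate. IC50 is given as mean ± SD of three independent experiments.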

Data set [1] in a line: Cytotoxicity against mouse RAW264.7 cells assessed as cell survival up to 100 uM by MTT assay. The format is cell-based. Conditions: read-out: Survival. In a few lines: (§1)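 RAW 264.7 macrophages were screened by MTT before the LPS-induced NO assay to rule out cytotoxicity. Concentrations went up to 100 μM, including 50 μM, and the read-out was percent cell survival. All experiments were run in triplicate.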

Data set [2] is described as follows: Cytotoxicity against mouse RAW264.7 cells assessed as cell survival at 50 uM by MTT assay. The format is cell-based. Conditions: read-out: Survival. In short, it runs like this:
as §1

Where only a bound is given, the exact number is not on record here.

Regarding `CNC(=N)NCCC[C@H](N)C(=O)O` [TILARGININE], the IC50 with RAW264.7 came to 45 µM.
`CC(=O)O[C@@H](C/C=C1/C=CC(=O)O1)C[C@@H](O)C[C@H](O)/C=C/c1ccccc1`: in the data set with RAW264.7, the IC50 amounted to 3.4 µM. For the same molecule, the viability in data set [1] was above 90%.
For `CC(=O)O[C@H](C[C@H](C[C@H](O)/C=C/c1ccccc1)OC(C)=O)C[C@H]1CC=CC(=O)O1`, the concentration for half-maximal inhibition (IC50) with RAW264.7 is above 50 µM.
For `O=C1C=CC[C@H](C[C@@H]2C[C@H](O)C[C@H](/C=C/c3ccccc3)O2)O1`, in the data set on RAW264.7, the IC50 was found to be 4.2 µM. In addition, the viability in data set [1] is above 90%.
In the same order, the values of `CC(=O)O[C@H](C[C@@H](O)C/C=C1/C=CC(=O)O1)C[C@H](O)/C=C/c1ccccc1` are 7.5 µM and above 90%.
For the molecule `CC(=O)O[C@H](C[C@@H](O)C[C@H](O)/C=C/c1ccccc1)C[C@@H]1OC(=O)C=C[C@@H]1O`, the 50% inhibitory concentration (IC50) in the data set on RAW264.7 came out at 27.6 µM. In data set [1], the viability was above 90%.
For `CC(=O)O[C@H](C[C@@H](O)C[C@@H]1OC(=O)C=C[C@@H]1O)C[C@H](O)/C=C/c1ccccc1`, the viability at 50 µM in data set [2] was below 15%.
`O=C1C=CC[C@H](C[C@H](O)C[C@@H](O)C[C@H](O)/C=C/c2ccccc2)O1`: in the data set on RAW264.7, the IC50 was found to be 3.2 µM. Besides, the viability in data set [1] is above 90%.
For the molecule `O=C1C=C[C@H](O)[C@H](C[C@H](O)C[C@@H](O)C[C@H](O)/C=C/c2ccccc2)O1`, the IC50 in the data set on RAW264.7 is 13.8 µM. Moreover, in data set [1], the viability was above 90%.
For `CC(=O)O[C@H](C[C@@H](O)C[C@H](O)/C=C/c1ccccc1)C[C@H]1CC=CC(=O)O1` the same measures were above 50 µM and above 90%.
Take `CC(=O)O[C@H](C[C@@H](O)C[C@H]1CC=CC(=O)O1)C[C@H](O)/C=C/c1ccccc1`: in the data set with RAW264.7, the IC50 was above 50 µM.
